Arr AP2 block = inhibitors of beta-arrestin/AP2 binding, primary screen, biochemical, GPCR trafficking, flow cytometry. FITC-arrestin peptide / GST-AP2 beads; AP2 beta2 appendage carries R879A mutation. inhibition, % at 10 µM. hit rate 0.31% among 340,000. AID 504490, 2011;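 active means inhibition above a set limit, near 3 SD of compounds lacking own fluorescence, cut at about 54% in these data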;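 further: plate controls were DMSO wells for no effect and 5 µM unlabelled arrestin peptide for full effect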
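Test system: GST-tagged AP2 beta2-adaptin appendage (R879A) on 4 µm glutathione beads; also added: fluorescein-tagged arrestin peptide at 50 nM final; timing: 12 min plus 1 h, RT; signal: flow cytometry, FL1 (488/535 nm); read-out: percent drop in bead-associated FITC signal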
CendR NRP1 mod = modulators of CendR peptide binding to NRP-1, primary screen, biochemical, fluorescence polarization, uHTS. FAM-RPARPAR peptide binding to NRP-1. AID 602438, 2012. Neuropilin-1 (Homo sapiens), O14786. hit rate 0.85% among 360,000. inhibition, % at 25 µM;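 active means inhibition or corrected inhibition above about 18%, plus a signal ratio from 0.5 to 1.5, limit read from the data, passing the limit was not always enough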
m5-HT2A agonist = mouse Htr2a agonists via beta-arrestin recruitment, primary screen, cell-based, luminescence. CHO-K1 mHTR2A beta-arrestin complementation; percent of 30 µM serotonin response. activation, % at 7.6 µM. hit rate 0.66% among 360,000. AID 624169, 2012;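 active means activation above a run cutoff, the mean activation of all tested compounds plus 3 SD, cut at about 14% in these data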;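 further: 0% = plate median of compound wells and 100% = 30 µM serotonin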
Target sequence (P35363 whole entry, looked up): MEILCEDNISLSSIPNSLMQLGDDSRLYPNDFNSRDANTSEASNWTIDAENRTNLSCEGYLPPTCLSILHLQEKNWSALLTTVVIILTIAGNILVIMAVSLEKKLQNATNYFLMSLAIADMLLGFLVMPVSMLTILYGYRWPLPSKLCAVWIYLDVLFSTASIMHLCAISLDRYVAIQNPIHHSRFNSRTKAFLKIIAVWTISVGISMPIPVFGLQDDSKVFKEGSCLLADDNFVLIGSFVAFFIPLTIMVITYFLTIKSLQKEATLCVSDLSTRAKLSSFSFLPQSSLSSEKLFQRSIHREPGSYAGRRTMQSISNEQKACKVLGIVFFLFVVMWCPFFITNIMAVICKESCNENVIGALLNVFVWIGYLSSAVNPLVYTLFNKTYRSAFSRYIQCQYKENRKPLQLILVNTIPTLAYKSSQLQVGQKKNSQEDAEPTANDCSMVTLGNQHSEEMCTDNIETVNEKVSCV
Hep lipid drop = inhibitors of hepatocyte lipid droplet formation, primary screen, imaging, high-throughput imaging, BODIPY stain. AID 1656, 2009. inhibition, % at 6.5 µM. AML12 mouse hepatocytes, oleate lipid droplets. hit rate 0.4% among 240,000;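 active means lipid droplet intensity inhibited by at least 50%, with more than 500 cells counted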
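Test system: AML12 hepatocytes (mouse); reagent: oleate loading, 100 µM; dosing: one dose, 6.5 µM compound; incubation: overnight exposure; signal: fluorescence imaging, 20x objective, two fields per well; read-out basis: % inhibition of corrected integrated BODIPY droplet signal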
HGIII-sPLA2 inh = human group III sPLA2 inhibitors, primary screen, biochemical, QFRET, BODIPY PC-A2 liposome substrate | Group 3 secretory phospholipase A2 (Homo sapiens), Q9NZ20 | QFRET BODIPY PC-A2 liposome hydrolysis, fluorescence | inhibition, % at 12.2 µM | hit rate 0.56% among 370,000 | AID 743126, 2013;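 active means inhibition above mean plus 3 SD of compounds lying within the high and low control bounds, cut at about 19% in these data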;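 further: 0% = median of test compound wells and 100% = no enzyme DMSO wells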
M18AAP inhibitor = PfM18AAP inhibitors, malaria aminopeptidase, primary screen, biochemical, QFRET, recombinant enzyme | M18 aspartyl aminopeptidase (Plasmodium falciparum 3D7) | H-Glu-NHMec fluorogenic cleavage | inhibition, % at 7.35 µM | hit rate 1.2% among 290,000;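 active means inhibition above the campaign mean inhibition over all tested compounds plus 3 SD, cut at about 28% in these data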;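 further: 0% = plate median of test compound wells and 100% = 2 mM ZnCl2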
Hep lipid conf = hepatocyte lipid droplet accumulation inhibitors, confirmation, imaging, AML12 mouse hepatocytes, single concentration, high-content; BODIPY lipid droplet imaging; droplets induced with 100 µM oleic acid; hit rate 65% among 870; inhibition, % at 5.2 µM; AID 463183, 2010; shares compounds with Hep lipid drop;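 active means inhibition of lipid droplet metric at least 50%, with more than 300 cells in each of four replicates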;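 further: plate controls were DMSO with oleic acid for no effect and 5 µM Triacsin-C for full effect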
AML12 tox img = AML12 hepatocyte cytotoxicity, counter-screen for hepatic lipid droplet formation project, imaging, DAPI nuclear morphology imaging; shares compounds with Hep lipid drop; AML12 mouse hepatocytes; active compounds read high; cells fed 100 µM oleate overnight; z-score at 5 µM; hit rate 3% among 870; in the data active means z-score above about 6.3;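 further: compound exposure lasted overnight at 37 °C before fixation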
AML12 tox conf = AML12 hepatocyte cytotoxicity, confirmation, cytotoxicity control for hepatic lipid droplet formation project, cell-based, single concentration; shares compounds with Hep lipid drop; AML12 mouse hepatocyte viability, ATP luminescence; cells loaded with 100 µM oleic acid; cytotoxicity, % at 50 µM; 530 tested, under 10 active;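 active means cytotoxicity above 50% in each of four replicates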;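 further: compound exposure lasted overnight at 37 °C before the ATP read; 0% = DMSO-treated cells and 100% = wells with no cells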
Active calls of the source: *. Rows were chosen to be rich in hits. Some 3.3% of all compounds tested hit in one or more screens of this group.

How did Cc1ccc(S(=O)(=O)NC[C@@H]2C[C@H](c3ccccc3)ON2S(=O)(=O)c2ccc(C)cc2)cc1 do in these assays?
HGIII-sPLA2 inh: -22

How did CCN1C(=O)/C(=C\c2ccc3c(c2)OCO3)C(C(=O)OC)=C1C do in these assays?
Arr AP2 block: 15; CendR NRP1 mod: -102; m5-HT2A agonist: 0; HGIII-sPLA2 inh: 0; M18AAP inhibitor: 0

Results for CCOc1ccc(CCNC(=O)c2nnc(Cc3ccc(F)cc3)o2)cc1OCC ?
Arr AP2 block: -6; CendR NRP1 mod: 6; m5-HT2A agonist: -1; Hep lipid drop: 102*; HGIII-sPLA2 inh: -4; M18AAP inhibitor: 3; Hep lipid conf: 106*; AML12 tox img: -0.35; AML12 tox conf: 10

What do the screens show for `O=[N+]([O-])c1ccc(-[n+]2nc(-c3ccccc3)nn2-c2ccccc2)cc1`?
Arr AP2 block: 36; CendR NRP1 mod: -6; m5-HT2A agonist: -1; Hep lipid drop: 87*; HGIII-sPLA2 inh: -7; M18AAP inhibitor: 1; Hep lipid conf: 115*; AML12 tox img: -0.74; AML12 tox conf: 12

How did Cc1cc(C=O)c(O)cc1O do in these assays?
Arr AP2 block: 10; CendR NRP1 mod: 0; m5-HT2A agonist: -6; Hep lipid drop: 51*; HGIII-sPLA2 inh: 3; M18AAP inhibitor: -1; Hep lipid conf: 27; AML12 tox img: -0.29

How did CC(=O)Nc1ccc(C=NNc2ccc([N+](=O)[O-])cc2S(=O)(=O)Nc2ccccc2C(=O)O)cc1 do in these assays?
Arr AP2 block: 6; CendR NRP1 mod: -57; m5-HT2A agonist: 2; HGIII-sPLA2 inh: -24

What do the screens show for `C=CCN1[C@@H](CC(C)C)COc2cc(F)ccc2S1(=O)=O`?
HGIII-sPLA2 inh: 7

Results for CCn1c(=O)c2cc(C(=O)NCCC(C)C)sc2c2ccccc21 ?
Arr AP2 block: -18; CendR NRP1 mod: -6; m5-HT2A agonist: -3; Hep lipid drop: 54*; HGIII-sPLA2 inh: 3; M18AAP inhibitor: -1; Hep lipid conf: 92*; AML12 tox img: -0.4; AML12 tox conf: -2

Results for COc1ccc(CCn2ccc(O)c(Cc3ccc(Cl)cc3)c2=O)cc1OC ?
Arr AP2 block: 13; CendR NRP1 mod: 9; m5-HT2A agonist: -4; Hep lipid drop: 61*; HGIII-sPLA2 inh: 0; M18AAP inhibitor: -6; Hep lipid conf: 106*; AML12 tox img: 0.55; AML12 tox conf: 4

Results for COC(=O)[C@@]12CCCCC3=C1N(CCC3)C(=O)[C@H]2CC(=O)NCCC(C)C ?
HGIII-sPLA2 inh: 4

Bioassay records from PubChem BioAssay.
